pIC50: −log10 of the molar value. Values after ≈ are worked out from the molar mass of the structure shown. One block for each compound: values may come before it.
Columns and labels:
[1] = biological target: T1, Hepatocyte growth factor receptor (Homo sapiens, UniProt P08581); test: Inhibition of c-Met (unknown origin) using Poly E4Y substrate and ATP incubated for 45 mins by fluorescence polarization assay
NCI-H441 = test: Antiproliferative activity against human NCI-H441 cells assessed as HGF-induced proliferation after 72 hrs by MTT assay; conditions: NCI-H441, 72 h
[2] = Metabolic stability in mouse liver microsomes assessed as compound remaining at 1 uM after 30 mins; format: ADME; conditions: read-out: Stability
Outline: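 Compound at 1 µM incubated in duplicate with mouse liver microsomes (0.5 mg/mL). Final 3 mM MgCl2 and 1 mM EDTA, NADPH-regenerating system in 50 mM potassium phosphate, pH 7.4. Incubated at 37 °C for 0 and 30 min, DMSO at most 0.1%. Quenched with cold acetonitrile containing internal standard, centrifuged, supernatant analysed. Reported as % parent remaining.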

[3] = Metabolic stability in human liver S9 fraction assessed as compound remaining in presence of NADPH at 1 mg/mL after 60 mins by LC-MS/PDA analysis; format: ADME, subcellular; conditions: read-out: Stability
Outline: (§1)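 Compound incubated at 37 °C for 0 and 60 min with human liver S9 (1 mg/ml). Buffer was 50 mM potassium phosphate, pH 7.4, with 3 mM MgCl2 and 1 mM EDTA, with or without an NADPH-regenerating system. Stopped with ice-cold acetonitrile, supernatant dried and reconstituted in 50% methanol. Analysed by LC-MSn/PDA; relative amounts estimated from UV peak intensity at 348 nm.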

[4] = Solubility of the compound in aqueous buffer at pH 1.2 by HPLC method; format: physicochemical
Outline: (§2)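 Excess solid shaken 48 h at 20 °C in pH 1.2 KCl/HCl buffer or pH 7.4 sodium phosphate buffer. Centrifuged 10 min at 4000 rpm, supernatant diluted in mobile phase and quantified by HPLC.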

U-87MG ATCC = test: Antitumor activity against human U87MG cells xenografted in mouse model assessed as tumor growth inhibition at 1 to 10 mg/kg, po once daily up to 21 days; format: functional, organism-based
Outline: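 Female athymic nude mice (6-8 weeks) inoculated in the flank with U87MG glioma cells (3×10^6/mouse). At 200 mm3 tumours, randomized to vehicle or treatment. Oral dosing once daily at 1.0, 2.5 and 10.0 mg/kg in 0.5% CMC-Na, pH 2.1, for 21 days. Tumour size measured 2-3 times weekly, TV=(L×W²)/2. %TGI from mean volume change from first to last treatment day versus vehicle.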

[5] = Oral bioavailability in ICR mouse at 14.1 mg/kg; format: ADME, organism-based; conditions: in vivo
Outline: (§3)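 Male ICR mice, n=3. Oral dose 14.1 mg/kg as a suspension in 0.5% CMC acidified with HCl to pH 2.1. Paired iv arm at 2.5 mg/kg in saline with 10% Solutol HS 15, 10% ethanol and 0.25% DMSO. Staggered blood sampling between 5 min and 24 h post-dose. Plasma levels measured by LC/MS/MS.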

Mus musculus [6] = test: Toxicity in human U87MG cells xenografted mouse model assessed as body weight loss at 1 to 10 mg/kg, po once daily up to 21 days; format: organism-based, U-87MG ATCC; set-up: dose 1-10 mg/kg, route oral; conditions: in vivo, 504 h
Outline: (§4)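 Female athymic nude mice, 6-8 weeks old, inoculated in the flank with 3×10^6 U87MG glioma cells. Randomised once tumours reached 200 mm3. Dosed orally once daily for 21 days in 0.5% CMC-Na, pH 2.1, against vehicle controls. Tumour size measured 2-3 times weekly; volume = L×W²/2. %TGI from change in mean volume, first to last treatment day. Body weight recorded.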

[7] = Half life in ICR mouse at 14.1 mg/kg, po; format: ADME, organism-based; set-up: dose 14.1 mg/kg, route oral; conditions: in vivo; outline: as §3
[8] = AUC (0 to 8 hrs) in ICR mouse at 14.1 mg/kg, po; format: ADME, organism-based; set-up: time < 8 hr, dose 14.1 mg/kg, route oral; conditions: plasma; outline: as §3
[9] = Apparent volume of distribution in ICR mouse at 2.5 mg/kg, iv; format: ADME, organism-based; set-up: dose 2.5 mg/kg, route intravenous; conditions: in vivo, read-out: Vz
Outline: (§5)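 Male ICR mice, n=3, given 2.5 mg/kg iv in saline containing 10% Solutol HS 15, 10% ethanol and 0.25% DMSO. Blood sampled at staggered times from 5 min to 24 h. Plasma concentrations measured by LC/MS/MS. Parameters derived from the iv dosing.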

Mus musculus [10] = test: Inhibition of c-Met autophosphorylation in mouse xenografted with human NCI-H441 cells at 3 mg/kg, po administered as single doss after 6 hrs by ELISA method; format: functional; conditions: NCI-H441, 6 h
Outline: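 Female athymic mice, 6-8 weeks old, n=4, co-implanted subcutaneously with 2×10^6 NCI-H441 cells and 1×10^6 HGF-secreting MRC-5 cells. At 300 mm3, about two weeks, given a single 3 mg/kg oral dose in 0.5% CMC, pH 2.1. Tumours harvested at 6 h and homogenised in lysis buffer with phosphatase and protease inhibitors. Phospho-Met and total Met measured by ELISA, compared with vehicle.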

[11] = Solubility of the compound in aqueous buffer at pH 7.4 by HPLC method; format: physicochemical; outline: as §2
[12] = Antitumor activity against human U87MG cells xenografted in mouse model assessed as tumor growth inhibition at 2.5 mg/kg, po once daily up to 21 days; format: functional, U-87MG ATCC; conditions: U-87 MG, 504 h, read-out: TGI; outline: as §4
[13] = Antitumor activity against human U87MG cells xenografted in mouse model assessed as tumor growth inhibition at 1 mg/kg, po once daily up to 21 days; format: functional, U-87MG ATCC; conditions: U-87 MG, 504 h, read-out: TGI; outline: as §4
[14] = Cmax in ICR mouse at 14.1 mg/kg, po; format: ADME, organism-based; set-up: dose 14.1 mg/kg, route oral; conditions: in vivo; outline: as §3
[15] = Metabolic stability in human liver S9 fraction assessed as compound remaining in absence of NADPH at 1 mg/mL after 60 mins by LC-MS/PDA analysis; format: ADME; conditions: read-out: Stability; outline: as §1
[16] = Antitumor activity against human U87MG cells xenografted in mouse model assessed as tumor growth inhibition at 10 mg/kg, po once daily up to 21 days; format: functional, U-87MG ATCC; conditions: U-87 MG, 504 h, read-out: TGI; outline: as §4
[17] = biological target: T1, Hepatocyte growth factor receptor; test: Inhibition of c-Met autophosphorylation in human NCI-H441 cells for 1 hr by ELISA; format: cell-based
[18] = Plasma clearance in ICR mouse at 2.5 mg/kg, iv; format: ADME, organism-based; set-up: dose 2.5 mg/kg, route intravenous; outline: as §5

Compound: Cn1cc(-c2cnc3nnn(Cc4ccc5ncccc5c4)c3c2)cn1
pIC50 [1]: < 6.00

Compound: OCCn1cc(-c2cnc3nnn(Cc4c[nH]c5ncccc45)c3n2)cn1
pIC50 (NCI-H441): 7.60 | remaining at 0.5 h, 1 µM [2]: 82.6%

Compound: C[C@@H](c1ccc2nccn2c1)n1nnc2ncc(-c3cnn(C)c3)nc21 [SAVOLITINIB]
remaining at 1 h [3]: 99.1% | solubility [4]: 31.8 mg/mL (≈ 92.1 mM) | TGI (U-87MG ATCC): Dose-dependent effect | pIC50 (NCI-H441): 8.22 | bioavailability [5]: 27.2% | Activity (Mus musculus [6]): Non-toxic | half-life [7]: 102 min | AUC(0-t) at 8 h [8]: 5590 ng·h/mL | pIC50 [1]: 8.30 | Vd [9]: 1.2 L/kg | inhibition in vivo at 3 mg/kg (Mus musculus [10]): 84.7% | solubility [11]: 20 µg/mL (≈ 0.0579 mM) | inhibition in vivo at 2.5 mg/kg [12]: 76.6% | inhibition in vivo at 1 mg/kg [13]: 52.8% | Cmax [14]: 4950 ng/mL | remaining at 1 h [15]: 99.7% | inhibition in vivo at 10 mg/kg [16]: 92.8% | pIC50 [17]: 8.52 | clearance [18]: 11 mL/min/kg

Compound: Cn1cc(-c2cnc3nnn(Cc4ccn5nccc5c4)c3n2)cn1
pIC50 (NCI-H441): 6.74 | remaining at 0.5 h, 1 µM [2]: 36.7%

Compound: OCCn1cc(-c2cnc3nnn(Cc4n[nH]c5ncccc45)c3n2)cn1
pIC50 (NCI-H441): 6.54

Compound: C[C@H](c1ccn2nccc2c1)n1nnc2ncc(-c3cnn(CCO)c3)nc21
pIC50 (NCI-H441): 6.78

Compound: Cn1cc(-c2cnc3nnn(Cc4cc5cnccc5s4)c3n2)cn1
pIC50 (NCI-H441): 6.75 | remaining at 0.5 h, 1 µM [2]: 23.5%

Compound: Cn1cc(-c2cnc3nnn(Cc4n[nH]c5ncccc45)c3n2)cn1
pIC50 (NCI-H441): 7.18 | remaining at 0.5 h, 1 µM [2]: 102%

Compound: FC(F)(F)Cn1cc(-c2cnc3nnn(Cc4ccn5nccc5c4)c3n2)cn1
pIC50 (NCI-H441): 7.11 | remaining at 0.5 h, 1 µM [2]: 63.6%

Compound: C[C@@H](c1ccn2nccc2c1)n1nnc2ncc(-c3cnn(CCO)c3)nc21
pIC50 (NCI-H441): 7.80

Compound: FC(F)(F)Cn1cc(-c2cnc3nnn(Cc4n[nH]c5ncccc45)c3n2)cn1
pIC50 (NCI-H441): 7.15 | remaining at 0.5 h, 1 µM [2]: 83%

Compound: C[C@H](c1ccc2nccn2c1)n1nnc2ncc(-c3cnn(C)c3)nc21
pIC50 (NCI-H441): 6.95 | pIC50 [1]: 7.49 | pIC50 [17]: 7.49

Compound: Cn1cc(-c2cnc3nnn(Cc4cc5[nH]ncc5s4)c3n2)cn1
pIC50 (NCI-H441): 6.75 | remaining at 0.5 h, 1 µM [2]: 19.4%

Compound: C[C@@H](c1ccc2nccn2c1)n1nnc2nc(O)c(-c3cnn(C)c3)nc21
solubility [4]: 20.9 mg/mL (≈ 57.8 mM) | solubility [11]: 20 µg/mL (≈ 0.0553 mM)

Compound: N#Cc1ccc(-c2cnc3nnn(Cc4n[nH]c5ncccc45)c3n2)cn1
pIC50 (NCI-H441): 6.76

Compound: OCCn1cc(-c2cnc3nnn(Cc4ccn5nccc5c4)c3n2)cn1
pIC50 (NCI-H441): 7.18 | bioavailability [5]: 90.8% | half-life [7]: 222 min | AUC(0-t) at 8 h [8]: 7000 ng·h/mL | Vd [9]: 2.4 L/kg | Cmax [14]: 1920 ng/mL | remaining at 0.5 h, 1 µM [2]: 93.3% | clearance [18]: 21.5 mL/min/kg

The next lines start with the values.

pIC50 (NCI-H441): 6.69
Compound: N#Cc1ccc(-c2cnc3nnn(Cc4ccc5nccn5c4)c3n2)cn1

pIC50 (NCI-H441): 6.98
Compound: FC(F)(F)Cn1cc(-c2cnc3nnn(Cc4ccc5nccn5c4)c3n2)cn1

pIC50 (NCI-H441): 7.14 | bioavailability [5]: 46% | half-life [7]: 78 min | AUC(0-t) at 8 h [8]: 1070 ng·h/mL | Vd [9]: 5.4 L/kg | Cmax [14]: 1380 ng/mL | remaining at 0.5 h, 1 µM [2]: 70.8% | clearance [18]: 71.3 mL/min/kg
Compound: Cn1cc(-c2cnc3nnn(Cc4ccc5nccn5c4)c3n2)cn1

pIC50 (NCI-H441): 6.35
Compound: Cn1cc(-c2cnc3nnn(Cc4ccc5nccn5n4)c3n2)cn1

pIC50 (NCI-H441): 6.74
Compound: OCCn1cc(-c2cnc3nnn(Cc4ccc5nccn5c4)c3n2)cn1

pIC50 (NCI-H441): 6.94
Compound: Fc1ccc(-c2cnc3nnn(Cc4ccc5nccn5c4)c3n2)cc1

pIC50 (NCI-H441): 6.37
Compound: Cn1cc(-c2cnc3nnn(Cc4ccc5ncnn5c4)c3n2)cn1
